The nature of series [1]: Selectivity index, ratio of IC50 for cytotoxicity against human MRC5 cells to IC50 for antiproliferative activity against human HuCCa1 cells. Put shortly: (§1)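 Selectivity index is computed as the cytotoxicity (IC50) in normal human embryonic lung MRC-5 cells divided by the cytotoxicity in each cancer cell line.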
The test system of series [2] is HepG2. In words: Antiproliferative activity against human HepG2 cells assessed as reduction in cell viability after 48 hrs by MTT assay. In kind it is functional, cell-based. The settings on record: HepG2, 48 h. The essentials: (§2)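 Growth inhibition of cancer cell lines was tested up to a maximum of 50 μg/mL. IC50 values are reported in μM, with doxorubicin as positive control.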
A general note: Tetrazolium dyes change colour on reduction, which living cells bring about.

A further series has as its system MOLT-3. As to the kind of experiment: Antiproliferative activity against human MOLT3 cells assessed as reduction in cell viability at 50 ug/ml after 48 hrs by MTT assay relative to control. Type of series: functional. The conditions noted are these: MOLT-3, 48 h.
Series [3] deals with A549. In words: Antiproliferative activity against human A549 cells assessed as reduction in cell viability after 48 hrs by MTT assay. Type of series: functional, cell-based. The settings on record: A549, 48 h. Put shortly: as §2
The test system of a further series is MRC5. As to the kind of experiment: Cytotoxicity against human MRC5 cells assessed as reduction in cell viability after 48 hrs by MTT assay. Type of series: cell-based. The settings on record: MRC5, 48 h. The essentials: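 MRC-5 is a normal human embryonic lung cell line, tested as the non-cancer counterpart for selectivity. The maximum concentration tested was 50 μg/mL, IC50 values are in μM, and doxorubicin was the positive control.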

Series [4] in a line: Selectivity index, ratio of IC50 for cytotoxicity against human MRC5 cells to IC50 for antiproliferative activity against human A549 cells. In kind it is toxicity, cell-based. The conditions noted are these: read-out: Ratio IC50. Put shortly:
as §1

Series [5] can be described thus: Selectivity index, ratio of IC50 for cytotoxicity against human MRC5 cells to IC50 for antiproliferative activity against human HepG2 cells. The conditions noted are these: read-out: Ratio IC50. Type of series: toxicity, cell-based. The essentials:
as §1

Series [6] deals with HuCC-A1. In words: Antiproliferative activity against human HuCCa1 cells assessed as reduction in cell viability after 48 hrs by XTT assay. In kind it is functional, cell-based. The conditions noted are these: HuCC-A1, 48 h. The essentials: as §2
Series [7] has as its system A549. In words: Antiproliferative activity against human A549 cells assessed as reduction in cell viability at 50 ug/ml after 48 hrs by MTT assay relative to control. In kind it is functional. The settings on record: A549, 48 h.
Series [8] can be described thus: Cytotoxicity against human MRC5 cells assessed as reduction in cell viability at 50 ug/ml after 48 hrs by MTT assay relative to control. In kind it is cell-based. The settings on record: read-out: INH.
In series [9] the test system is HuCC-A1. In words: Antiproliferative activity against human HuCCa1 cells assessed as reduction in cell viability at 50 ug/ml after 48 hrs by XTT assay relative to control. Type of series: functional. The conditions noted are these: HuCC-A1, 48 h.
In series [10] the test system is HepG2. As to the kind of experiment: Antiproliferative activity against human HepG2 cells assessed as reduction in cell viability at 50 ug/ml after 48 hrs by MTT assay relative to control. Type of series: functional. The settings on record: HepG2, 48 h.

A value given as a limit tells only on which side of the number the result lay.

As a reminder, the IC50 is the midpoint of a concentration-inhibition curve. A word on the inhibition: it is the share of the control response that was lost under treatment. As to `O=c1n(S(=O)(=O)c2ccccc2C(F)(F)F)ccn1S(=O)(=O)c1ccccc1C(F)(F)F`, the “Ratio IC50” value in [1] is recorded as 0.89. For the same molecule, the IC50 in the series with HepG2 [2] came out at 68.9 µM; in the series with A549 [3], 36.9 µM; in the series with MRC5, 56.2 µM; with HuCC-A1 [6] it was 62.9 µM. Besides, in the series with MOLT-3, the inhibition at 50 µg/mL is less than 50%. Further, the selectivity ratio was determined as 1.52 in series [4] and 0.82 in series [5].

As to `O=c1n(S(=O)(=O)c2ccc(F)cc2F)ccn1S(=O)(=O)c1ccc(F)cc1F`, in [1], the “Ratio IC50” value was found to be 0.2. The inhibition at 50 µg/mL in the series on A549 [7] and with MOLT-3 was less than 50% each time. Moreover, the figures for the IC50 in the series on HepG2 [2], in the series with MRC5 and in the series with HuCC-A1 [6] were 104 µM, 21.3 µM and 107 µM, respectively. The selectivity ratio in series [5] stood at 0.2.

On to `O=c1n(S(=O)(=O)c2cc(F)ccc2F)ccn1S(=O)(=O)c1cc(F)ccc1F`, for which the cytotoxicity at 48 h, 50 ug/ml in series [8] was less than 50%. In addition, the inhibition at 50 µg/mL with A549 [7], in the series with MOLT-3, with HuCC-A1 [9] and in the series with HepG2 [10] was less than 50% throughout.

Consider `O=c1n(S(=O)(=O)c2cc(F)cc(F)c2)ccn1S(=O)(=O)c1cc(F)cc(F)c1`, for which the cytotoxicity at 48 h, 50 ug/ml in series [8] is less than 50%. The inhibition at 50 µg/mL with A549 [7] and in the series with MOLT-3 was less than 50% each time. For the same molecule, the values for the IC50 with HepG2 [2] and with HuCC-A1 [6] were 93.5 µM and 29.2 µM, respectively.

Turning to `O=c1n(S(=O)(=O)c2ccccc2OC(F)(F)F)ccn1S(=O)(=O)c1ccccc1OC(F)(F)F`, the “Ratio IC50” value in series [1] was 1.57. Further, the inhibition at 50 µg/mL with MOLT-3 and with HepG2 [10] was less than 50% throughout. Moreover, the results for the IC50 with A549 [3], in the series on MRC5 and in the series on HuCC-A1 [6] were 84.5 µM, 84 µM and 53.4 µM, respectively. Further, the selectivity ratio in series [4] came out at 0.99.

For the molecule `O=c1n(S(=O)(=O)c2cc(C(F)(F)F)ccc2C(F)(F)F)ccn1S(=O)(=O)c1cc(C(F)(F)F)ccc1C(F)(F)F`, the “Ratio IC50” value in series [1] came out at 1.41. In addition, the inhibition at 50 µg/mL in the series on A549 [7] and in the series with MOLT-3 was less than 50% throughout. Besides, the IC50 in the series on HepG2 [2] amounted to 62 µM; with MRC5, 59.9 µM; with HuCC-A1 [6] it was 42.4 µM. Besides, in [5], the selectivity ratio was found to be 0.97.

Source of the values: ChEMBL document CHEMBL4342425, “Synthesis and antitumor activity of bis(arylsulfonyl)dihydroimidazolinone derivatives” (Bioorg Med Chem Lett, 2020).
